Results collected from several papers.
Protocols differ between the studies behind these lines.
Observed: enzyme activity
Mode: inhibitor
NUAK1: NUAK family SNF1-like kinase 1 (NUAK1, Homo sapiens, UniProt O60285)
Rock2: Rho-associated protein kinase 2 (Rock2, Rattus norvegicus, UniProt Q62868)
DYRK1B: Dual specificity tyrosine-phosphorylation-regulated kinase 1B (DYRK1B, Homo sapiens, UniProt Q9Y463)

The remaining activity of Cc1nn(CC(F)(F)F)cc1Nc1ncc(C2CC2)c(NCc2ccc(S(N)(=O)=O)cc2)n1 is reported as 97% (NUAK1; radiometric; 1 µM).
CCCOc1ccc(OC)c(F)c1C(=O)c1ccc(C(=O)N[C@@H]2CNC[C@H]2NC(=O)c2ccc3[nH]ncc3c2)cc1 has a remaining activity of -1% (Rock2; 10 µM).
For O=C(O)c1ccc2c(c1)nc(NCCc1cccc(Cl)c1)c1ccncc12, the remaining activity was 112% (DYRK1B; radiometric; 1 µM).
For Cc1cnc(NC2CCOCC2)nc1-n1cnc(C(=O)NC(CN)c2cc(F)cc(Cl)c2)c1 (stereo not drawn), the remaining activity was 25% (Rock2; radiometric; 1 µM).
With O=C(NCCCNc1nc(Nc2cccc(NC(=O)N3CCCC3)c2)ncc1Br)C1CCC1 the remaining activity was -2% (Inhibitor of nuclear factor kappa-B kinase subunit epsilon (IKBKE, Homo sapiens, UniProt Q14164); radiometric; 1 µM).
For COc1cccc(CCNc2nc3cc(C(=O)O)ccc3c3cncnc23)c1, the remaining activity was 28% (Dual specificity tyrosine-phosphorylation-regulated kinase 3 (DYRK3, Homo sapiens, UniProt O43781); radiometric; 1 µM).
Cc1nn(CC(F)(F)F)cc1Nc1ncc(C2CC2)c(NCCCNC(=O)C2CCC2)n1 gave a remaining activity of 82% (NUAK1; radiometric; 1 µM).
The remaining activity of COc1cccc(Nc2nc3cc(C(=O)O)ccc3c3cnccc23)c1 is reported as 35% (DYRK1B; radiometric; 1 µM).
With Cc1ccc(C(=O)Nc2ccc(CN3CCN(C)CC3)c(C(F)(F)F)c2)cc1C#Cc1cnc2cccnn12 the remaining activity was 67% (Mitogen-activated protein kinase kinase kinase 15 (MAP3K15, Homo sapiens, UniProt Q6ZN16); 23.5 nM).
